Active and inactive are the calls of the source. The calls are words filed in the database; no cut-off is given here.
Tests used:
MCF7 [1] = test: Antiproliferative activity against human MCF7 cells assessed as growth inhibition at 10 uM after 72 hrs by MTT assay relative to control; type: functional; conditions: read-out: GI
How it was run: (§1)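 Single-concentration MTT screen on MCF-7 and A549 cells grown in DMEM + 10% FBS. Cells at 3000–6000/well, cultured overnight, then given compound in buffer with 1% DMSO for 72 h. MTT (0.5 mg/mL) added for 4 h, formazan dissolved in DMSO, A570 read. Percent inhibition reported as the average ± S.D. of three independent measurements.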

MCF7 [2] = test: Antiproliferative activity against human MCF7 cells assessed as growth inhibition at 1 uM after 72 hrs by MTT assay relative to control; type: functional; conditions: read-out: GI; how it was run: as §1
A549 [3] = test: Antiproliferative activity against human A549 cells assessed as growth inhibition at 10 uM after 72 hrs by MTT assay relative to control; type: functional; conditions: read-out: GI; how it was run: as §1
Homo sapiens = organism: Homo sapiens; test: Inhibition of PDK (unknown origin) using RYHGHSMSDP as substrate at 1 uM after 30 mins by Kinase-Glo luminescent assay
A549 [4] = test: Antiproliferative activity against human A549 cells assessed as growth inhibition after 72 hrs by MTT assay; type: functional, cell-based; conditions: Homo sapiens, A549, 72 h; read-out: IC50
How it was run: (§2)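 MTT viability assay. Cancer lines seeded at 3000–6000 cells/well and L02 at 7000 cells/well, cultured overnight, then exposed to a full dose range for 72 h. MTT (0.5 mg/mL) added for 4 h, supernatant removed, formazan dissolved in DMSO, absorbance read at 570 nm. IC50 taken as the mean of three independent experiments. Cells grown in DMEM + 10% FBS, 37 °C, 5% CO2.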

SH-SY5Y = test: Antiproliferative activity against human SHSY-5Y cells assessed as growth inhibition after 72 hrs by MTT assay; type: functional, cell-based; conditions: Homo sapiens, SH-SY5Y, 72 h; read-out: IC50; how it was run: as §2
HCT-116 = test: Antiproliferative activity against human HCT-116 cells assessed as growth inhibition after 72 hrs by MTT assay; type: functional, cell-based; conditions: Homo sapiens, HCT-116, 72 h; read-out: IC50; how it was run: as §2
[5] = molecular target: [Pyruvate dehydrogenase (acetyl-transferring)] kinase isozyme 3, mitochondrial (Homo sapiens, UniProt Q15120); test: Binding affinity to PDK3 (unknown origin) by isothermal titration calorimetry
Sequence of [Pyruvate dehydrogenase (acetyl-transferring)] kinase isozyme 3, mitochondrial (Q15120 whole entry): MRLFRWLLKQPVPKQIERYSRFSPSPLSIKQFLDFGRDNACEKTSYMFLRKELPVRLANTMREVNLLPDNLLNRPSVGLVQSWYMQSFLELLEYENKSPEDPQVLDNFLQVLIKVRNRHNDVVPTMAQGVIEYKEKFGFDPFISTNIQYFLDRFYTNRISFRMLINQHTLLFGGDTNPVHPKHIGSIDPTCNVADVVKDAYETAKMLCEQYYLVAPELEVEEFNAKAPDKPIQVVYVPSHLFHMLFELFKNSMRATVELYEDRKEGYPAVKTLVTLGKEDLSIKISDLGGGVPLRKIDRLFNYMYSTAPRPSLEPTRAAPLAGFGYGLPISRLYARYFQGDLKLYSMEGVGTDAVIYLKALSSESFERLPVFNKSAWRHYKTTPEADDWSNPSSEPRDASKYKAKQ
How it was run: (§3)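 Isothermal titration calorimetry at 25 °C. Compound dissolved in DMSO, diluted to 100 µM in buffer and placed in the titration syringe; 250 µL of PDK protein solution in the reaction cell. Titrant added in 2.5 µL increments per injection.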

[6] = molecular target: [Pyruvate dehydrogenase (acetyl-transferring)] kinase isozyme 4, mitochondrial (Homo sapiens, UniProt Q16654); test: Binding affinity to PDK4 (unknown origin) by isothermal titration calorimetry; how it was run: as §3
Sequence of [Pyruvate dehydrogenase (acetyl-transferring)] kinase isozyme 4, mitochondrial (Q16654 whole entry): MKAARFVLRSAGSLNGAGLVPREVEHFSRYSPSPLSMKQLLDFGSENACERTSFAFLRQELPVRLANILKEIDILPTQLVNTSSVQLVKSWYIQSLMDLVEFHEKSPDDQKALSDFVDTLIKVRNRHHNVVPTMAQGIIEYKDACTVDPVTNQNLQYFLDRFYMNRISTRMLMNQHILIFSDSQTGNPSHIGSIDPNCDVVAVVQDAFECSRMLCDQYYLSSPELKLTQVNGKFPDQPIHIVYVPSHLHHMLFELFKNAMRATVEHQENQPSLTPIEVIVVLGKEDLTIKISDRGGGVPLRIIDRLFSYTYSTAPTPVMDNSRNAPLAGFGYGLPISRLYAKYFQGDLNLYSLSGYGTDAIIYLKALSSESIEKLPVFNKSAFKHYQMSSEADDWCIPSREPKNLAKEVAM

A-375 [7] = test: Induction of apoptosis in human A375 cells assessed as viable cells at 1 uM after 36 hrs by annexinV-FITC/propidium iodide staining based flow cytometric analysis (reference value: 94.15%); type: functional; conditions: read-out: Activity
A-375 [8] = test: Induction of apoptosis in human A375 cells assessed as viable cells at 2.5 uM after 36 hrs by annexinV-FITC/propidium iodide staining based flow cytometric analysis (reference value: 94.15%); type: functional; conditions: read-out: Activity
A-375 [9] = test: Induction of apoptosis in human A375 cells assessed as early apoptotic cells at 2.5 uM after 36 hrs by annexinV-FITC/propidium iodide staining based flow cytometric analysis (reference value: 3.2%); type: functional
A-375 [10] = test: Induction of apoptosis in human A375 cells assessed as late apoptotic cells at 2.5 uM after 36 hrs by annexinV-FITC/propidium iodide staining based flow cytometric analysis (reference value: 1.02%); type: functional
A-375 [11] = test: Induction of apoptosis in human A375 cells assessed as necrotic cells at 2.5 uM after 36 hrs by annexinV-FITC/propidium iodide staining based flow cytometric analysis (reference value: 1.63%); type: functional
A-375 [12] = test: Induction of apoptosis in human A375 cells assessed as early apoptotic cells at 5 uM after 36 hrs by annexinV-FITC/propidium iodide staining based flow cytometric analysis (reference value: 3.2%); type: functional
A-375 [13] = test: Induction of apoptosis in human A375 cells assessed as viable cells at 5 uM after 12 hrs by annexinV-FITC/propidium iodide staining based flow cytometric analysis (reference value: 97.94%); type: functional; conditions: read-out: Activity
A-375 [14] = test: Induction of apoptosis in human A375 cells assessed as viable cells at 5 uM after 24 hrs by annexinV-FITC/propidium iodide staining based flow cytometric analysis (Rvb= 97.94%); type: functional; conditions: read-out: Activity
A-375 [15] = test: Induction of apoptosis in human A375 cells assessed as late apoptotic cells at 5 uM after 24 hrs by annexinV-FITC/propidium iodide staining based flow cytometric analysis (reference value: 0.63%); type: functional
A-375 [16] = test: Induction of cell cycle arrest in human A375 cells assessed as accumulation at G2 phase at 1 uM after 24 hrs by propidium iodide staining based flow cytometric analysis (reference value: 10.02%); type: functional
A-375 [17] = test: Induction of cell cycle arrest in human A375 cells assessed as accumulation at G1 phase at 2.5 uM after 24 hrs by propidium iodide staining based flow cytometric analysis (reference value: 52.65%); type: functional
A-375 [18] = test: Induction of cell cycle arrest in human A375 cells assessed as accumulation at S phase at 2.5 uM after 24 hrs by propidium iodide staining based flow cytometric analysis (reference value: 37.33%); type: functional
A-375 [19] = test: Induction of cell cycle arrest in human A375 cells assessed as accumulation at G2 phase at 2.5 uM after 24 hrs by propidium iodide staining based flow cytometric analysis (reference value: 10.02%); type: functional
A-375 [20] = test: Induction of cell cycle arrest in human A375 cells assessed as accumulation at G2 phase at 5 uM after 24 hrs by propidium iodide staining based flow cytometric analysis (reference value: 10.02%); type: functional
A-375 [21] = test: Induction of cell cycle arrest in human A375 cells assessed as accumulation at G1 phase after 24 hrs by propidium iodide staining based flow cytometric analysis; type: functional; conditions: dose 1-5 µM
A-375 [22] = test: Induction of mitochondrial membrane depolarization in human A375 cells at 2 to 10 uM after 4 hrs by TMRM staining based confocal microscopic analysis; type: functional, cell-based; conditions: dose 2-10 µM
How it was run: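 A375 cells seeded at 4 x 10⁴ cells/mL and grown overnight at 37 °C. Treated 4 h at 37 °C. TMRM in fresh medium added for 15 min at 37 °C. Cells washed 3 times with cool PBS and imaged by laser scanning confocal microscopy.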

A-375 [23] = test: Induction of ROS generation in human A375 cells at 1 to 5 uM after 4 hrs by DCFH-DA staining based assay; type: functional, cell-based; conditions: dose 1-5 µM
How it was run: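 ROS assay. A375 cells loaded with diluted DCFH-DA for 45 min at 37 °C, washed three times with PBS, then treated with compound at 37 °C for 4 h. Fluorescence read on a microplate reader at Ex/Em 485/535 nm.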

[24] = Toxicity in mouse xenografted with human A375 cells assessed as reduction in body weight at 5 mg/kg, im administered once per three days for 21 days; type: organism-based; conditions: in vivo, 504 h, time 21 day
How it was run: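 A375 cells at 80% confluence harvested with trypsin/EDTA, resuspended in serum-free DMEM, and injected subcutaneously into the right flank. Tumours visible at 7 days. Mice randomized to vehicle or 5 mg/kg (n = 4/group), dosed intramuscularly once every three days. Body weight followed over 21 days.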

CC(C)(CO)c1ccc(Nc2ccc(C(=O)C(Cl)Cl)cc2[N+](=O)[O-])cc1
inhibition of growth at 10 µM (MCF7 [1]): 95.3%
inhibition of growth at 1 µM (MCF7 [2]): 38.9%
inhibition of growth at 10 µM (A549 [3]): 98.6%
inhibition (Homo sapiens): 98.7%
IC50 (A549 [4]): 3.2 µM
IC50 (SH-SY5Y): 1.7 µM
IC50 (HCT-116): 2.1 µM
Kd [5]: 7.8 µM
Kd [6]: 9.2 µM
viability at 1 µM (A-375 [7]): 81.9%
viability at 2.5 µM (A-375 [8]): 68.9%
Activity (A-375 [9]): 5.6%
Activity (A-375 [10]): 22.3%
Activity (A-375 [11]): 3.17%
Activity (A-375 [12]): 6.52%
viability at 5 µM (A-375 [13]): 82.8%
viability at 5 µM (A-375 [14]): 70.9%
Activity (A-375 [15]): 19.11%
Activity (A-375 [16]): 9.64%
Activity (A-375 [17]): 60.75%
Activity (A-375 [18]): 30.75%
Activity (A-375 [19]): 8.5%
Activity (A-375 [20]): 5.71%
Activity (A-375 [21]): Dose-dependent effect
Activity (A-375 [22]): Active
Activity (A-375 [23]): Active
Activity [24]: Non-Toxic

— ChEMBL document CHEMBL4732185, “Synthesis, biological evaluation and structure-activity relationship of novel dichloroacetophenones targeting pyruvate dehydrogenase kinases with potent anticancer activity” (Eur J Med Chem, 2021)
